Compounds with a hit are over-represented: about 2% of the library has one in this group of screens.
M5 ag = agonists of human muscarinic M5 receptor (CHRM5); P08912; activation, % at 3 µM; 360,000 compounds, 0.19% hits; CHO-K1 hM5 cells, Fluo-8 calcium fluorescence; 0% DMSO wells, 100% maximal acetylcholine response; AID 624037;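 active = activation above the run's mean over test compounds plus 3 SD, cut at about 23% in these data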;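 also: signal is peak over basal fluorescence ratio across the kinetic read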
CHRM1 agonist = human M1 muscarinic receptor agonism. 360,000 compounds, 0.33% hits. CHO-K1 hM1, Fluo-8 calcium fluorescence, agonist mode; 0% DMSO, 100% acetylcholine EC100. activation, % at 3 µM. P11229;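 active = activation above the run's mean compound activation plus 3 SD, cut at about 16% in these data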;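 also: peak over basal fluorescence ratio within a 140 s kinetic read after compound addition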
Target sequence (P11229 whole entry, looked up): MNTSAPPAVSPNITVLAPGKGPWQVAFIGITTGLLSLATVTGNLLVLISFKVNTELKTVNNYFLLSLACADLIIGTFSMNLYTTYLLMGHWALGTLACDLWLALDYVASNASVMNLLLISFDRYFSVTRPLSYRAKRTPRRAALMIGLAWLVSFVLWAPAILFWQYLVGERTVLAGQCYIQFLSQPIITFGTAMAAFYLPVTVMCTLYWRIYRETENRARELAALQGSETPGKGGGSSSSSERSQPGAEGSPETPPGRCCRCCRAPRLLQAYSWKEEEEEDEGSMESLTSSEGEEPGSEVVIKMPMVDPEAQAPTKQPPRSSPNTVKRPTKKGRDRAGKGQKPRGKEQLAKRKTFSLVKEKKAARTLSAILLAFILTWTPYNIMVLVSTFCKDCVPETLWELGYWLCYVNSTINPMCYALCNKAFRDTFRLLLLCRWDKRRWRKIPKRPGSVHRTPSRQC
CHRM1 antagonist = blocks human M1 muscarinic receptor; P11229; CHO-K1 hM1, Fluo-8 calcium fluorescence, ACh EC80 antagonist; inhibition, % at 3 µM; 360,000 compounds, 1.3% hits;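 active = percent inhibition above its own plate's cutoff, namely the mean of that plate's compound wells plus 3 SD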;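 also: peak over basal fluorescence ratio during 140 s after agonist addition; 0% = ACh EC80 plus DMSO and 100% = DMSO alone without agonist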
M5 antag = antagonists of human muscarinic M5 receptor (CHRM5). P08912. CHO-hM5 cells, Fluo-8 calcium fluorescence, ACh EC80. inhibition, % at 3 µM. 360,000 compounds, 0.59% hits. AID 624040;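 active = inhibition above a per-plate cutoff, the mean of that plate's test compounds plus 3 SD, cut at about 27% in these data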;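 also: 0% = acetylcholine EC80 with DMSO and 100% = DMSO without agonist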
M5 PAM = potentiates acetylcholine response at human M5 receptor; CHO-K1 hM5, Fluo-8 calcium, ACh EC20 PAM; 0% = ACh EC20, 100% = ACh EC100; activation, % at 3 µM; 360,000 compounds, 0.3% hits;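 active = activation above the run cutoff, the mean activation of all test compounds plus 3 SD, cut at about 18% in these data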
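Assay system – human M5 receptor in CHO-K1 cells · Read-out – % activation, ACh-normalized · Technique – Fluo-8 calcium fluorescence · Dosing – single-point, 3 µM nominal · Incubation – Fluo-8 loading 80 min at 37 °C plus 30 min room temperature · Repeats – singlicate, one well per test compound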
M1 PAM = human CHRM1 positive allosteric modulation; P11229; CHO-K1 hM1, Fluo-8 calcium fluorescence, ACh EC20; 0% = ACh EC20, 100% = maximal ACh; activation, % at 3 µM; 360,000 compounds, 0.088% hits; AID 588819; in the data active = activation above about 19%, passing the limit was not always enough
Numbers without * were called inactive; nt = no result given.

SMILES	M5 ag	CHRM1 agonist	CHRM1 antagonist	M5 antag	M5 PAM	M1 PAM
Cc1cccc(C(=O)NNC(=S)NC(=O)c2cccs2)c1	65.5*	84.2*	18.2	6.7	-36.2	-20.3
COc1ccc(CNC(=O)COC(=O)CN2C(=O)C3CC=CCC3C2=O)cc1 (stereo not given)	4.1	3.2	-24.0	-9.9	3.0	26.5*
O=C(C[C@H]1C/C=C\CC[C@H](Cc2ccc(F)cc2)C(=O)O[C@@H](c2ccccc2)CNC1=O)N[C@@H](CO)Cc1ccccc1	2.3	-0.1	16.6	15.8	-21.1	-4.9
O=C1CC(=C(c2ccccc2)c2ccccc2)C(=O)N1CCCN1CCN(c2cccc(Cl)c2)CC1	-8.2	-4.9	38.5*	3.0	-22.2	-20.4
O=C1NC[C@H](c2ccccc2)OC(=O)[C@H](Cc2ccc(F)cc2)CC/C=C/C[C@H]1CC(=O)N(CCO)Cc1ccccc1	2.1	-0.4	20.4	22.0	-27.7	-5.4
CC(C)Oc1ccc(F)cc1-c1cc(C(=O)NCc2cccs2)[nH]n1	-2.1	-5.2	5.0	2.7	-1.3	-5.6
C[C@H]1CN([C@@H](C)CO)C(=O)CCCn2nncc2CO[C@H]1CN(C)S(=O)(=O)c1ccc(Oc2ccccc2)cc1	-0.8	-9.9	-11.4	-5.3	7.0	6.5
O=C(Nc1cccc(C(=O)N2CCOCC2)c1)C1CCCCC1	2.0	nt	nt	-6.6	3.1	nt
CN(C)S(=O)(=O)N1CCN(c2ccccc2)CC1	1.1	8.0	-34.8	0.5	3.0	29.6*
O=C(NCCCN1CCOCC1)c1ccc(Cl)c([N+](=O)[O-])c1	-1.7	-6.4	-11.3	-3.0	7.5	6.5
CN(C)c1ccc(C2CC(=O)NC3=C2C(=O)CC(C)(C)C3)cc1 (stereo not given)	-5.6	-11.3	8.4	6.6	-7.4	-6.9
COC(=O)c1ccc(CN2CCC(Oc3ccc(C(=O)N4CCCCC4)cc3)CC2)cc1	-7.3	-4.5	97.0*	22.1	-16.1	-22.4
COc1ccc(CN(C)C(=O)CCNS(=O)(=O)c2ccccc2)c(OC)c1	1.6	9.6	-7.1	14.0	-9.3	19.0
COCCn1ccc2c(OCC(=O)NCCc3ccc(OC)c(OC)c3)cccc2c1=O	1.9	-0.6	-9.4	3.7	-8.8	13.3
CCOC(=O)COc1ccc(S(=O)(=O)N2CCN(c3ccc(OC)cc3)CC2)cc1	-2.7	-5.2	2.9	33.3*	-14.7	-11.4
O=C(Nc1ccc(F)cc1)C(CCc1ccccc1)N1CCN(c2cccc(C(F)(F)F)n2)CC1 (stereo not given)	-3.3	nt	nt	10.6	-11.6	nt
CC(C)N(CC#CCC(O)(c1ccccc1)C1CCCC1)CCO (stereo not given)	-8.8	-12.0	85.8*	46.8*	-19.0	-30.2
CCNCCOC(c1ccccc1)c1ccccc1	-7.5	-6.1	26.3*	22.9	-17.4	-24.6
Cc1noc(NS(=O)(=O)c2ccc(NC(=O)c3ccc(N4C(=O)c5ccccc5C4=O)cc3)cc2)c1C	2.6	-3.8	-4.1	-29.0	19.1*	14.8
O=C(C[n+]1cc(-c2ccc(F)cc2)n2c1CCC2)N1c2ccccc2Sc2ccccc21	-8.0	-7.4	95.7*	97.1*	-18.8	-25.3
Cc1cccc(N2CCN(C(=O)c3ccc4c(c3)OCCO4)CC2C)c1 (stereo not given)	2.9	-3.4	-0.6	6.2	2.0	-0.8
CCOC(=O)C1CCCN(C2CCN(Cc3nc(Cc4ccccc4)no3)CC2)C1 (stereo not given)	-17.4	17.0*	18.9	14.2	-14.9	-8.0
CC#CCOCC1CN(C)C(=O)O1 (stereo not given)	-0.5	-0.9	-8.2	0.1	-6.3	0.6
O=C(C[C@H]1CC[C@@H]2[C@H](COC[C@H](O)CN2C(=O)c2cnccn2)O1)NCc1ccc(Cl)cc1	0.4	nt	nt	3.9	0.3	nt
Cc1ccc(C)c(OCCC(=O)OCC(=O)NCCNC(=O)COC(=O)CCOc2cc(C)ccc2C)c1	7.7	3.0	47.2*	34.5*	-31.4	-17.7
SMILES	M5 ag	CHRM1 agonist	CHRM1 antagonist	M5 antag	M5 PAM	M1 PAM
CN(C)CC/C=C1/c2ccccc2CS(=O)(=O)c2ccccc21	-21.2	-6.2	65.7*	15.2	-30.4	-26.5
COc1ccccc1N1CCN(C(=O)c2oc3ccccc3c2C)CC1	0.9	-3.9	3.5	4.6	-5.8	-3.9
CC1(C(=O)NS(=O)(=O)C2CC2)CCCN(C(=O)c2ccccc2OC(F)(F)F)C1 (stereo not given)	0.8	-1.2	-2.1	-2.8	-0.8	0.7
CN(C(=O)CO/N=C/c1ccc(OC(F)F)cc1)C1CCS(=O)(=O)C1 (stereo not given)	3.7	-6.3	-12.0	-5.7	19.4*	16.6
O=[N+]([O-])c1cccc(-c2cc3cccc[n+]3cc2-c2cccc([N+](=O)[O-])c2)c1	-3.1	-9.9	1.1	7.5	-2.7	5.1
CCCCCCCCN1C(=O)[C@H](CC(=O)NCCCN2CCCC2=O)C[C@@]2(C(=O)OC)CCCCC=C12	0.4	nt	nt	1.1	-4.5	nt
CC(C)C(=O)Nc1ccc(C(=O)Nc2ccc(S(=O)(=O)N3CCOCC3)cc2)cc1	-1.9	-0.6	-21.2	3.9	5.9	11.5
COc1ccc(C(CNC(=O)Cc2ccccc2Cl)N2CCCCC2)cc1 (stereo not given)	-7.5	-10.2	37.6*	7.9	-6.5	-27.6
COc1ccc(S(=O)(=O)Nc2nc3c(s2)CCCC3)cc1	5.7	-3.2	-5.4	-4.4	19.6*	12.1
Cc1c(N=NC2=C(O)CC(C)(C)CC2=O)cc2c(c1[N+](=O)[O-])C(C)(C)CC2(C)C	3.6	1.1	-17.5	-24.1	23.1*	16.6
CC#C[C@@H](CC)c1ccc2ccn(C)c2c1	-5.4	-4.2	3.0	27.1*	-4.9	4.7
C(#CCN1CCOCC1)COCCCOC(c1ccccc1)c1ccccc1	-3.1	-9.8	-2.9	1.3	-4.1	-3.7
COc1cccc(NC(=O)C2(C)CCN2CC2CCCCC2)c1 (stereo not given)	-1.5	-4.2	-3.2	4.4	-1.3	5.1
COc1cc(/C=N/NC(=O)CCN2CCN(C(c3ccccc3)c3ccccc3)CC2)ccc1O	-10.0	-11.1	27.9*	-2.2	-13.1	-28.0
Cc1ccc(S(=O)(=O)n2c(=O)oc3ccccc32)cc1	1.5	-0.5	-9.9	-0.1	-3.1	1.9
CCCNC(=O)C1(C)CCCN(C(=O)c2cc(C(C)(C)C)nn2C)C1 (stereo not given)	0.9	2.8	-9.1	2.1	-1.6	2.3
COc1cccc(COC(=O)c2cc(S(=O)(=O)N3CCOCC3)ccc2Cl)c1OC	0.9	-2.4	6.0	11.4	-13.9	-2.3
Cn1nccc1-c1coc2c(C(=O)NCc3ccccc3)cccc12	4.2	0.5	-0.3	-1.4	-7.6	-3.1
CC(=O)Nc1ccc(NC(=O)CN(C)CC(=O)Nc2ccccc2Br)cc1	2.8	-3.7	38.4*	17.9	-13.3	-14.5
O=C(c1ccncc1)N(Cc1ccccc1)Cc1nc2ccccc2c(=O)[nH]1	6.5	-2.7	5.2	-3.3	29.1*	1.3

High-throughput results deposited in PubChem by The Scripps Research Institute Molecular Screening Center.
